Laboratory results taken from ChEMBL document CHEMBL3091303, “1,3-Dialkyl-substituted tetrahydropyrimido[1,2-f]purine-2,4-diones as multiple target drugs for the potential treatment of neurodegenerative diseases” (Bioorg Med Chem, 2013).

How the values were obtained:
[1] = biological target: T1, Amine oxidase [flavin-containing] B (Homo sapiens, UniProt P27338); test: Inhibition of human MAO-B
T1 sequence (P27338 whole entry): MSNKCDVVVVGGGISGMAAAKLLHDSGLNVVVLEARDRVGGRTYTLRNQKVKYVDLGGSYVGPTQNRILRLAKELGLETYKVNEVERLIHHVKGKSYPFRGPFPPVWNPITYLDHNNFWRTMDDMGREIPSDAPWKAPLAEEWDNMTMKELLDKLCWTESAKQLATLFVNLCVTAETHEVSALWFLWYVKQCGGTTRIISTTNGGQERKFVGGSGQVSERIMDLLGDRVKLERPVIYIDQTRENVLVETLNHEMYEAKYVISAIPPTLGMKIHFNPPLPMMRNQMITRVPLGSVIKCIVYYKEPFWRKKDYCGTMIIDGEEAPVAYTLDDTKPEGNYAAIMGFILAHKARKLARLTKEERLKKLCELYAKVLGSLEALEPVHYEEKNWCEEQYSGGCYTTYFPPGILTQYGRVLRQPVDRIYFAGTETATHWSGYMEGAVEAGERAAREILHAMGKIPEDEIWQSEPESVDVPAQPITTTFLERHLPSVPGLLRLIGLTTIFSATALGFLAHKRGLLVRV

Adenosine receptor A2a [2] = biological target: Adenosine receptor A2a (Homo sapiens, UniProt P29274); test: Displacement of [3H]MSX-2 from human adenosine A2A receptor expressed in CHO cells; type: cell-based
Procedure, shortened: (§1)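 Radioligand binding to human receptors recombinantly expressed in Chinese hamster ovary (CHO) cells. Results are Ki, or % inhibition of radioligand binding at the indicated concentration.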

[3] = biological target: T2, Adenosine receptor A3 (Homo sapiens) (UniProt P0DMS8); test: Displacement of [3H]PSB-11 from human adenosine A3 receptor expressed in CHO cells relative to control; type: cell-based; set-up: concentration or dose not given beside the values; conditions: concentration not given here
T2 sequence (whole entry): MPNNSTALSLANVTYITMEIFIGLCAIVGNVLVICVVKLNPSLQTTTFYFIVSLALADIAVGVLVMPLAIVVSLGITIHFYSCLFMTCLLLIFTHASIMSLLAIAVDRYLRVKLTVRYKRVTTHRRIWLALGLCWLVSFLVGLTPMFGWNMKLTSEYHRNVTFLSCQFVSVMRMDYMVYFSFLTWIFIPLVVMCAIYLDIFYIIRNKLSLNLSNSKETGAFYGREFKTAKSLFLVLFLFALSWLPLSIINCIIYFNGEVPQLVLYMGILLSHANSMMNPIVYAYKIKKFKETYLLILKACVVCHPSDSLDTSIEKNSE

Adenosine receptor A2b = biological target: T3, Adenosine receptor A2b (Homo sapiens, UniProt P29275); test: Displacement of [3H]PSB-603 from human adenosine A2B receptor
T3 sequence (P29275 whole entry): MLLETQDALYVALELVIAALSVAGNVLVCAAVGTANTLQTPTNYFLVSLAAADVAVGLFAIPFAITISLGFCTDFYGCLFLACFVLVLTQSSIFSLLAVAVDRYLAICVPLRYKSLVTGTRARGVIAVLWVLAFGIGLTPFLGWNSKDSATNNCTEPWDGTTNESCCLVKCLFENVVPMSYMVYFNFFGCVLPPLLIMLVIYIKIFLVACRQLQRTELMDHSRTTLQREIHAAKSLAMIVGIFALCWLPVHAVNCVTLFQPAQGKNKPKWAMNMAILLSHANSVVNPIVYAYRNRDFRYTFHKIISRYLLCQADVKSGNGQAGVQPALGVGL

Adenosine receptor A1 [4] = biological target: T4, Adenosine receptor A1 (Rattus norvegicus, UniProt P25099); test: Displacement of [3H]CCPA from adenosine A1 receptor in rat brain cortex; type: tissue-based
T4 sequence (P25099 whole entry): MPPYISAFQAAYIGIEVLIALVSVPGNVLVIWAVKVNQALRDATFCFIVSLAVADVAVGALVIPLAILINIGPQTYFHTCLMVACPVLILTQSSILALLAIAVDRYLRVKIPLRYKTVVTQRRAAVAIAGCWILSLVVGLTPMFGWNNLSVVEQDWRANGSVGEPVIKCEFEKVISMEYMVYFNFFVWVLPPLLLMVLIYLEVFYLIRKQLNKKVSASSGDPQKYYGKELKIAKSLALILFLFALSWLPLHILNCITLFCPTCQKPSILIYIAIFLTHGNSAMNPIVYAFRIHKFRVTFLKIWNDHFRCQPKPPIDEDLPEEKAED
Procedure, shortened: (§2)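 Radioligand binding to rat A1 receptors in rat brain cortical membrane preparations. Values are given as Ki, or as % inhibition of radioligand binding at the indicated concentration.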

Adenosine receptor A3 = biological target: T5, Adenosine receptor A3 (Homo sapiens, UniProt P0DMS8); test: Displacement of [3H]PSB-11 from human adenosine A3 receptor expressed in CHO cells; type: cell-based
T5 sequence (P0DMS8 whole entry): T2 sequence (whole entry)

[5] = biological target: T6, Amine oxidase [flavin-containing] A (Homo sapiens, UniProt P21397); test: Inhibition of human MAO-A
T6 sequence (P21397 whole entry): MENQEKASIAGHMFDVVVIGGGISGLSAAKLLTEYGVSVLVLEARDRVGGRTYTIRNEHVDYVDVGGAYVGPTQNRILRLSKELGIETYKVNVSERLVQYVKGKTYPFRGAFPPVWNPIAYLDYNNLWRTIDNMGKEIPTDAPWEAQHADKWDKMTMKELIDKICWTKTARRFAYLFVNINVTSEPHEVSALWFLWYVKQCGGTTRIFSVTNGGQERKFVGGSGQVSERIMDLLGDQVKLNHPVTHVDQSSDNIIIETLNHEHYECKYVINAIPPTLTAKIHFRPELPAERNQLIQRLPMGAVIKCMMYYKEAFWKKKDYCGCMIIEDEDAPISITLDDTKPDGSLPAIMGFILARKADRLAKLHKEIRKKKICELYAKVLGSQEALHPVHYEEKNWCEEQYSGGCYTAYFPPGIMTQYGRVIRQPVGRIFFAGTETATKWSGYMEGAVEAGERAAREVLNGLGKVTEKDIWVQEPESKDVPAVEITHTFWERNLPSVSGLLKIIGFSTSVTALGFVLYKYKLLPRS
Procedure, shortened: (§3)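 Human MAO-A and MAO-B inhibition, screened first at a test concentration of 10 µM.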

[6] = biological target: T7, MAO-A (amine oxidase [flavin-containing] A) (Homo sapiens, UniProt P21397); test: Inhibition of human MAO-A at 10 uM relative to control; procedure, shortened: as §3
T7 sequence (P21397 whole entry): T6 sequence (P21397 whole entry)

Adenosine receptor A1 [7] = biological target: T8, Adenosine receptor A1 (Homo sapiens, UniProt P30542); test: Displacement of [3H]CCPA from human adenosine A1 receptor expressed in CHO cells; type: cell-based; procedure, shortened: as §1
T8 sequence (P30542 whole entry): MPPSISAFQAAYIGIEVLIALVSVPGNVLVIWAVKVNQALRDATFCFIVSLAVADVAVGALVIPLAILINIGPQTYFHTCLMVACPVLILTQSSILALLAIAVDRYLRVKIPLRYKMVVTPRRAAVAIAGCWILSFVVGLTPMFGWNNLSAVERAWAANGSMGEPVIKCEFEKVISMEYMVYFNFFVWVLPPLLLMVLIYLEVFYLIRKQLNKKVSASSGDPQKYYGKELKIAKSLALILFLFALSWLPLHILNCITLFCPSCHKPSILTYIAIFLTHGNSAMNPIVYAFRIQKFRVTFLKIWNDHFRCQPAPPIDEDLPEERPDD

Adenosine receptor A2a [8] = biological target: Adenosine receptor A2a (Rattus norvegicus, UniProt P30543); test: Displacement of [3H]MSX-2 from adenosine A2A receptor in rat brain striatum; type: tissue-based
[9] = biological target: T9, Adenosine receptor A2b (Homo sapiens) (UniProt P29275); test: Displacement of [3H]PSB-603 from human adenosine A2B receptor relative to control; set-up: concentration or dose not given beside the values; conditions: concentration not given here
T9 sequence (whole entry): T3 sequence (P29275 whole entry)

[10] = biological target: T10, MAO-B (amine oxidase [flavin-containing] B) (Homo sapiens, UniProt P27338); test: Inhibition of human MAO-B at 10 uM relative to control; procedure, shortened: as §3
T10 sequence (P27338 whole entry): T1 sequence (P27338 whole entry)

[11] = biological target: T11, Adenosine receptor A1 (Rattus norvegicus) (UniProt P25099); test: Displacement of [3H]CCPA from adenosine A1 receptor in rat brain cortex relative to control; type: tissue-based; set-up: concentration or dose not given beside the values; conditions: concentration not given here; procedure, shortened: as §2
T11 sequence (whole entry): T4 sequence (P25099 whole entry)

Chain of Adenosine receptor A2a (Rattus norvegicus, UniProt P30543) (P30543 whole entry): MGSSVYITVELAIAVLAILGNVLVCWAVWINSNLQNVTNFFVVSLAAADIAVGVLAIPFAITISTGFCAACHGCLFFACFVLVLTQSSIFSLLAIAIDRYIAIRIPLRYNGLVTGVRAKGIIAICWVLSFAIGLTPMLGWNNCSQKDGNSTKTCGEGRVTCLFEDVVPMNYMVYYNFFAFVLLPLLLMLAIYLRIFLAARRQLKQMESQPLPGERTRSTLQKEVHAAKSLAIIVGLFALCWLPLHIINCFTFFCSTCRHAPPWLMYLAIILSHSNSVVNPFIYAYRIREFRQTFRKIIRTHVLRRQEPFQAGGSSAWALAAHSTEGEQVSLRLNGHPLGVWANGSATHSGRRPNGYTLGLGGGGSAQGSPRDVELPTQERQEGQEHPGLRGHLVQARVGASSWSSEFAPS
Chain of Adenosine receptor A2a (Homo sapiens, UniProt P29274) (P29274 whole entry): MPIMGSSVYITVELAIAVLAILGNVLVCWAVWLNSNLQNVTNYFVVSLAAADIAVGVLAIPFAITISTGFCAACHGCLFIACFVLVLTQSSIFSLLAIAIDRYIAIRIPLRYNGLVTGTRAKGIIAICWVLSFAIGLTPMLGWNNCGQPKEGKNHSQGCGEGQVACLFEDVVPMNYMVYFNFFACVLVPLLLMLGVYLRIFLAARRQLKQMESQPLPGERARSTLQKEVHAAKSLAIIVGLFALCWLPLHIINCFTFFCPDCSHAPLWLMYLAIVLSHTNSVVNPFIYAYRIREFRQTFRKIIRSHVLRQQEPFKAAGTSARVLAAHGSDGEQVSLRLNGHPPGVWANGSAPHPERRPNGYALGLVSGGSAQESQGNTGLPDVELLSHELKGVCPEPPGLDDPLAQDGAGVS

Row | SMILES | IC50 [1] | Ki (Adenosine receptor A2a [2]) | inhibition [3] | Ki (Adenosine receptor A2b) | Ki (Adenosine receptor A1 [4]) | Ki (Adenosine receptor A3) | IC50 [5] | inhibition at 10 µM [6] | Ki (Adenosine receptor A1 [7]) | Ki (Adenosine receptor A2a [8]) | inhibition [9] | inhibition at 10 µM [10] | inhibition [11]
1 | C#CCn1c(=O)c2c(nc3n2CCCN3Cc2ccccc2)n(C)c1=O | 3760 nM | 253 nM | 34% | 3520 nM | 135 nM | > 10000 nM | > 10000 nM | 5% | 249 nM | 533 nM | – | – | –
2 | C#CCn1c(=O)c2c(nc3n2CCCN3CCc2ccc(OC)cc2)n(C)c1=O | > 10000 nM | 508 nM | 13% | > 1000 nM | 3140 nM | > 1000 nM | – | – | 4400 nM | 288 nM | 8% | 25% | –
3 | C#CCn1c(=O)c2c(nc3n2CCCN3CC2CCCO2)n(C)c1=O (stereo unspecified) | > 10000 nM | 1110 nM | 9% | > 1000 nM | 169 nM | > 10000 nM | – | – | 1150 nM | 1430 nM | 6% | 30% | –
4 | C#CCn1c(=O)c2c(nc3n2CCCN3c2ccc(F)cc2)n(C)c1=O | > 10000 nM | 2120 nM | 22% | > 1000 nM | 1190 nM | > 10000 nM | – | – | 3610 nM | 1940 nM | 7% | 17% | –
5 | Cn1c(=O)c2c(nc3n2CCCN3c2ccc(Cl)c(Cl)c2)n(C)c1=O | 10000 nM | – | 12% | > 1000 nM | > 10000 nM | > 1000 nM | > 10000 nM | 12% | – | 4700 nM | 3% | 50% | 28%
6 | Cn1c(=O)c2c(nc3n2CCCN3CCc2cccc(Cl)c2)n(C)c1=O | 1350 nM | 1350 nM | 43% | > 1000 nM | 1760 nM | > 10000 nM | > 10000 nM | -4% | – | 166 nM | 1% | – | –
7 | CCn1c(=O)c2c(nc3n2CCCN3c2ccc(O)cc2)n(CC)c1=O | 10000 nM | – | 29% | > 1000 nM | > 10000 nM | > 10000 nM | > 10000 nM | 11% | – | 10900 nM | 22% | 56% | 30%
8 | Cn1c(=O)c2c(nc3n2CCCN3CCc2ccc(Cl)c(Cl)c2)n(C)c1=O | 86.9 nM | 5250 nM | 23% | > 1000 nM | 7240 nM | > 10000 nM | > 10000 nM | -2% | – | 780 nM | 10% | – | –
9 | Cn1c(=O)c2c(nc3n2CCCN3CC(=O)N2CCN(Cc3ccccc3)CC2)n(C)c1=O | 10000 nM | – | 23% | > 300 nM | > 1500 nM | > 300 nM | > 10000 nM | 4% | – | 14000 nM | -7% | 55% | 0%

Second part, the molecule after the results:

Row | IC50 [1] | Ki (Adenosine receptor A2a [2]) | inhibition [3] | Ki (Adenosine receptor A2b) | Ki (Adenosine receptor A1 [4]) | Ki (Adenosine receptor A3) | IC50 [5] | inhibition at 10 µM [6] | Ki (Adenosine receptor A1 [7]) | Ki (Adenosine receptor A2a [8]) | inhibition [9] | inhibition at 10 µM [10] | inhibition [11] | SMILES
10 | 1800 nM | 417 nM | – | > 1000 nM | 1060 nM | 4410 nM | > 10000 nM | 4% | 605 nM | 641 nM | 16% | – | – | C#CCn1c(=O)c2c(nc3n2CCCN3Cc2ccccc2OC)n(C)c1=O
11 | > 10000 nM | 311 nM | 25% | 17100 nM | 515 nM | > 10000 nM | – | – | 2360 nM | 361 nM | – | 26% | – | C#CCn1c(=O)c2c(nc3n2CCCN3C2CCCCC2)n(C)c1=O
12 | > 10000 nM | 231 nM | 13% | 3970 nM | 1070 nM | > 10000 nM | – | – | 866 nM | 380 nM | – | 19% | – | C#CCn1c(=O)c2c(nc3n2CCCN3C2CCC2)n(C)c1=O
13 | > 10000 nM | 510 nM | 5% | > 1000 nM | 219 nM | > 100 nM | – | – | 1870 nM | 498 nM | -5% | 33% | – | C#CCn1c(=O)c2c(nc3n2CCCN3CC2CCCCC2)n(C)c1=O
14 | 624 nM | 5610 nM | 38% | > 1000 nM | 3030 nM | > 10000 nM | > 10000 nM | 4% | – | 515 nM | 8% | – | – | Cn1c(=O)c2c(nc3n2CCCN3CCc2ccc(Cl)cc2)n(C)c1=O
15 | > 10000 nM | 346 nM | 28% | > 10000 nM | 501 nM | > 10000 nM | – | – | 8260 nM | 276 nM | 12% | 37% | – | C#CCn1c(=O)c2c(nc3n2CCCN3CCc2ccc(O)cc2)n(C)c1=O
16 | > 10000 nM | 317 nM | 20% | > 1000 nM | 990 nM | > 1000 nM | – | – | 1410 nM | 710 nM | 16% | 17% | – | C#CCn1c(=O)c2c(nc3n2CCCN3CCc2cccs2)n(C)c1=O
